Screening data: PubChem, Johns Hopkins Ion Channel Center
Only some compounds are listed: those with a hit (about 3.7% of all), similar ones and a draw of the others.
KCNK9 block: human KCNK9 channel inhibition. HEK293 KCNK9, FluxOR thallium flux fluorescence; hits give low values. Q9NPC2. AID 488922. 1.2% of 310,000 active. B-score at 10 µM;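 active = ratio B-score over 3 SD below the library mean, with starting fluorescence within 5 SD of its mean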;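 note: negative B-score means less thallium flux so channel inhibition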
Kir21 block: blocks the mouse Kir2.1 inward-rectifier potassium channel. P35561. HEK293-Kir2.1, FluxOR thallium flux fluorescence; hits give low values. B-score at 10 µM. 0.85% of 310,000 active. AID 1672;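 active = fluorescence ratio B-score at or below minus 3 SD of library scores, with starting-brightness B-score within 2 SD, cut at about -4.2 in these data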;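 note: channel flux triggered by added potassium and thallium sulfate stimulus; B-score of peak minus minimum fluorescence over baseline after thallium stimulus; more negative B-score means stronger Kir2.1 block with less thallium influx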
Target sequence (P35561 whole entry, looked up): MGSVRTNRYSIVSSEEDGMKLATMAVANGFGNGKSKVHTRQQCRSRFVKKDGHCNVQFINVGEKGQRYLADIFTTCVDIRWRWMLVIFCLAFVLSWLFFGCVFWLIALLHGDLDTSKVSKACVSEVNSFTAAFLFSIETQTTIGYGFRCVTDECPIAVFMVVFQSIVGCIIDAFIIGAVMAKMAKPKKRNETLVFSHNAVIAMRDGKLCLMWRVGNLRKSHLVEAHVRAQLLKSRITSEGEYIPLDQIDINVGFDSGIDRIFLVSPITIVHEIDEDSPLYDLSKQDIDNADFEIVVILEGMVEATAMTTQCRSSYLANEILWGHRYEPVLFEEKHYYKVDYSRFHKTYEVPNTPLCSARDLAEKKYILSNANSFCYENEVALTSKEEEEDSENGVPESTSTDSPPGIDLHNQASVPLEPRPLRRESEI
KCNQ1 inh: human KCNQ1 channel inhibition; AID 2642; CHO-K1 KCNQ1, FluxOR thallium flux fluorescence; hits give high values; 1.3% of 310,000 active; B-score at 10 µM;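 active = compounds whose thallium flux B-score, printed positive for inhibition, exceeds three library SD while starting fluorescence stays within three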;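 note: channel opened by potassium depolarization with thallium stimulus after 20 min compound exposure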
KCNK3 inh: human KCNK3 channel inhibition, primary screen; O14649; CHO-KCNK3 thallium flux, FluxOR fluorescence; hits give low values; B-score at 10 µM; 0.84% of 340,000 active; AID 602410;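 active = B-score under library mean minus 4 SD, starting fluorescence ratio at most library mean plus 5 SD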;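 note: more negative B-score means stronger inhibition of thallium flux through KCNK3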
KCNQ1 pot: potentiators or activators of human KCNQ1 potassium channel; P51787; CHO-K1 KCNQ1, thallium flux FluxOR fluorescence; hits give high values; B-score at 10 µM; 0.35% of 310,000 active;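 active = fluorescence ratio B-score, a plate-corrected score, at least three library SD, with initial intensity B-score within 5 SD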
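Test system: CHO-K1 cells stably expressing KCNQ1 / Medium: assay buffer / Also added: depolarizing K+/Tl+ stimulus, K2SO4 and Tl2SO4 each 12.5 mM in 5x stock / Incubation: 90 min dye loading and 20 min compound exposure, both at room temperature / Signal: thallium influx via FluxOR fluorescence, kinetic imaging / Evaluation: B score of baseline-normalized fluorescence ratio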
hERG rescue: hERG (human) protection from proarrhythmic block | CHO-hERG, FluxOR thallium flux, dofetilide IC70 present | activation (rescue from dofetilide block), less the hit threshold, % at 10 µM | 0.51% of 310,000 active;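 active = activation above the mean of controls blocked by dofetilide plus 5 SD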;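 note: thallium influx through hERG after potassium depolarization seen as dye fluorescence rise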
Numbers stand for hits.

Results for COc1ccccc1N1CCN(C(=O)c2cccc(S(=O)(=O)Nc3ccccc3F)c2)CC1 ?
KCNK3 inh: inactive

Results for O=C(CN1CCCCC1)Nc1ccccc1Oc1ccccc1 ?
KCNK9 block: inactive; Kir21 block: -5.6; KCNQ1 inh: inactive; KCNK3 inh: inactive; KCNQ1 pot: inactive; hERG rescue: inactive

Results for Cc1cc(Oc2ccc(C)c(Cl)c2)nc(SCC(=O)c2ccccc2)n1 ?
KCNK9 block: -7.16; Kir21 block: inactive; KCNQ1 inh: inactive; KCNK3 inh: inactive; KCNQ1 pot: inactive; hERG rescue: inactive

Results for CCOC(=O)N1CCC2CC1c1cc(-c3cccc(OC)c3)ccc12 (stereo unspecified) ?
KCNK3 inh: inactive

How did O=C(NCc1ccc(F)cc1)c1ccc(N2CCc3ccccc32)c([N+](=O)[O-])c1 do in these assays?
KCNK9 block: inactive; Kir21 block: -5.39; KCNQ1 inh: inactive; KCNK3 inh: inactive; KCNQ1 pot: inactive; hERG rescue: inactive

What do the screens show for `N#CC(c1ccc(Cl)cc1)c1ccc2c(C(F)(F)F)cc(C(F)(F)F)nc2n1` (stereo unspecified)?
KCNK9 block: inactive; Kir21 block: inactive; KCNQ1 inh: inactive; KCNK3 inh: inactive; KCNQ1 pot: 60; hERG rescue: inactive

How did O=C(C1COc2ccccc2O1)N1CCN(Cc2ccc3c(c2)OCO3)CC1 (stereo unspecified) do in these assays?
KCNK9 block: inactive; Kir21 block: inactive; KCNQ1 inh: inactive; KCNK3 inh: inactive; KCNQ1 pot: inactive; hERG rescue: inactive

What do the screens show for `CN(Cc1ccccc1)C(=O)COc1ccccc1Cl`?
KCNK9 block: inactive; Kir21 block: inactive; KCNQ1 inh: inactive; KCNK3 inh: inactive; KCNQ1 pot: inactive; hERG rescue: inactive

Results for CN1C(=O)/C(=C/c2cc(N=Nc3ccccc3)ccc2O)SC1=S ?
KCNK9 block: inactive; Kir21 block: inactive; KCNQ1 inh: 7; KCNK3 inh: inactive; KCNQ1 pot: inactive; hERG rescue: inactive

What do the screens show for `COC(=O)Oc1ccc(/C=C/C(=O)OC(C)C)cc1OC(=O)OC`?
KCNK9 block: inactive; Kir21 block: inactive; KCNQ1 inh: inactive; KCNK3 inh: inactive; KCNQ1 pot: inactive; hERG rescue: 6.6

Results for Cc1ccc(/C=c2/sc3n(c2=O)CCCN=3)o1 ?
KCNK9 block: inactive; Kir21 block: inactive; KCNQ1 inh: 6; KCNK3 inh: inactive; KCNQ1 pot: inactive; hERG rescue: inactive

What do the screens show for `CC(C)Cn1c(N)c(C(=O)CSc2n[nH]c(N)n2)c(=O)n(C)c1=O`?
KCNK3 inh: inactive

How did CCC(CC)NC(=O)c1ccccc1Oc1ccccc1 do in these assays?
KCNK9 block: inactive; Kir21 block: -6.86; KCNQ1 inh: inactive; KCNK3 inh: inactive; KCNQ1 pot: inactive; hERG rescue: inactive

Results for COc1cc(/C=C2\SC(=S)N(NC(=O)c3ccccc3O)C2=O)ccc1O ?
KCNK9 block: inactive; Kir21 block: inactive; KCNQ1 inh: 6; KCNK3 inh: inactive; KCNQ1 pot: inactive; hERG rescue: inactive

Results for COc1ccc(OC)c(S(=O)(=O)Nc2ccc(O)c3ccccc23)c1 ?
KCNK9 block: inactive; Kir21 block: inactive; KCNQ1 inh: inactive; KCNK3 inh: inactive; KCNQ1 pot: inactive; hERG rescue: 11.3

How did COc1ccc(NC(=O)C2CCN(S(=O)(=O)c3cccs3)CC2)cc1OC do in these assays?
KCNK3 inh: inactive

What do the screens show for `O=[N+]([O-])c1ccc(N2N=C(c3ccccc3)CC2c2ccccc2O)cc1` (stereo unspecified)?
KCNK9 block: inactive; Kir21 block: inactive; KCNQ1 inh: inactive; KCNK3 inh: inactive; KCNQ1 pot: inactive; hERG rescue: inactive

How did Cc1cccc(NC(=O)c2cccc(NC(=O)Cc3cccs3)c2)c1 do in these assays?
KCNK9 block: -6.9; Kir21 block: inactive; KCNQ1 inh: inactive; KCNK3 inh: inactive; KCNQ1 pot: inactive; hERG rescue: inactive

What do the screens show for `Cc1ccc(O)c(CNc2ccccn2)c1`?
KCNK9 block: inactive; Kir21 block: inactive; KCNQ1 inh: inactive; KCNK3 inh: inactive; KCNQ1 pot: inactive; hERG rescue: inactive

How did O=C(CSc1nncs1)NCCCc1ccccc1 do in these assays?
KCNK9 block: inactive; Kir21 block: inactive; KCNQ1 inh: inactive; KCNK3 inh: inactive; KCNQ1 pot: inactive; hERG rescue: inactive

How did COc1ccc(S(=O)(=O)N2CCN(Cc3cccc(Cl)c3)CC2)cc1 do in these assays?
KCNK9 block: inactive; Kir21 block: inactive; KCNQ1 inh: inactive; KCNK3 inh: inactive; KCNQ1 pot: inactive; hERG rescue: inactive
